An excerpt weighted towards active compounds, which were near 1.9% of everything screened.
ARFGAP1 inhibitor – inhibitors of rat ARFGAP1 GAP activity, primary screen, biochemical, fluorescence polarization, GDP tracer | ADP-ribosylation factor GTPase-activating protein 1 (Rattus norvegicus), Q62848 | Arfgap1-stimulated ARF1 GTP hydrolysis, GDP FP detection | inhibition, % at 16.5 µM | 360,000 compounds, 0.26% hits | AID 651572, 2012;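 active = inhibition above a per-plate limit, mean inhibition of low control wells plus 3 SD, cut at about 25% in these data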
Target sequence (Q62848 1-136 limits assumed): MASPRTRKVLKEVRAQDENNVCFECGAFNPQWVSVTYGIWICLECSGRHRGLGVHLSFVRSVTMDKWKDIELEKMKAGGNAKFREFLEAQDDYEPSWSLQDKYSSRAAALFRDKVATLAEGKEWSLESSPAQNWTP
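Repeats: one replicate per compound; assay system: rat Arfgap1 catalytic domain, aa 1-136; times: enzyme reaction 120 min at 25 °C after 20 min preincubation; detection: FP of antibody-bound GDP Alexa 633 tracer, ex 620/em 688 nm; benchmarks: high control wells lacking Arfgap1, low control full reaction with DMSO; reagent: human ARF1(Δ1-17)-GTP substrate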
FGF22 binding – binders of human FGF22 protein, primary screen, FGF22 synaptogenesis inhibitor project, biophysical, thermal shift, single point; Fibroblast growth factor 22 (Homo sapiens), Q9HCT0; recombinant FGF22 thermal shift, SYPRO orange fluorescence; percent of sucrose octasulfate shift, DMSO zero; activity (Tm shift, normalised), % at 9.99 µM; 340,000 compounds, 1.5% hits;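 active = mean Tm shift, scaled 0 neutral to 100 positive control, at about 1.3% or above, every replicate too, limit read from the data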
Target sequence (Q9HCT0 whole entry, looked up): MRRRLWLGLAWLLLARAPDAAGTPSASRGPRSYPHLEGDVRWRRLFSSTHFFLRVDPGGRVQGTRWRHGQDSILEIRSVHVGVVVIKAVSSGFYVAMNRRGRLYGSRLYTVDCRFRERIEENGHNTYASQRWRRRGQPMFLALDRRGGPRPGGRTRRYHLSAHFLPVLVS
Efflux pump inh – inhibitors of Candida efflux pumps in yeast, primary screen, S. cerevisiae, Nile Red, multiplex | AID 485275, 2010 | S. cerevisiae Candida pump triplex | inhibition, % at 10 µM | 330,000 compounds, 0.44% hits;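 active = plate passing quality check with inhibition over a set limit, or well fluorescence over plate mean plus 4 SD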;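 also: Nile Red retained in pooled yeast measured as flow cytometry median fluorescence; higher means more Nile Red kept so more efflux inhibition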
ASAP1 GAP inh – inhibitors of human ASAP1 ArfGAP activity, primary screen, biochemical, fluorescence polarization | Arf-GAP with SH3 domain, ANK repeat and PH domain-containing protein 1 (Homo sapiens), … | ASAP1-stimulated ARF1 GTP hydrolysis, GDP FP detection | inhibition, % at 16.5 µM | 360,000 compounds, 0.19% hits | AID 624377, 2012; in the data active = inhibition above about 25%
Rtt109 HAT inh – inhibitors of C. albicans Rtt109/Vps75 HAT, primary screen, biochemical, ThioGlo CoA-SH fluorescence, plate reader; purified Rtt109/Vps75, 4 h; inhibition, % at 34.9 µM; 330,000 compounds, 0.16% hits; AID 540336, 2011;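 active = inhibition of at least 50% in every replicate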
Target sequence (Q5AAJ8 whole entry, looked up): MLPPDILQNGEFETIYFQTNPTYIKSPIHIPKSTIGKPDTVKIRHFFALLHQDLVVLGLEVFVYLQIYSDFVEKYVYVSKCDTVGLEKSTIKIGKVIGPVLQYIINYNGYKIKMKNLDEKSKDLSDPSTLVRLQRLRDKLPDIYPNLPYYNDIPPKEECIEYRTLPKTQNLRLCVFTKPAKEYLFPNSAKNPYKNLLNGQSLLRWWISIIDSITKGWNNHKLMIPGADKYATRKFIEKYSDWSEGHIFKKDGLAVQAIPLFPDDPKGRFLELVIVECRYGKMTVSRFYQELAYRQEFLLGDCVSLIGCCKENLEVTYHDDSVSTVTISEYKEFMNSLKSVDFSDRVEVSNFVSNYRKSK
A number is an active result.

Screening CO[C@H]1CN(C)C(=O)c2ccc(NC(=O)c3nc4ccccc4s3)cc2OC[C@H](C)NC[C@H]1C returned FGF22 binding inactive.
O=C(C[C@@H]1C=C[C@H](NC(=O)Nc2ccc3c(c2)OCO3)[C@H](CO)O1)NCc1ccc(F)cc1 was read as FGF22 binding inactive.
Screening O=C(OCC(=O)N1CCN(c2cccc(Cl)c2)CC1)c1ccco1 returned ARFGAP1 inhibitor inactive, FGF22 binding inactive, Efflux pump inh inactive, ASAP1 GAP inh inactive and Rtt109 HAT inh inactive.
`CCNC(=O)N1CCN(c2ccc(N3CCN(Cc4ccccc4)[C@H](C)C3)c(C)c2)[C@@H](C)C1` gave ARFGAP1 inhibitor inactive, FGF22 binding 40 and ASAP1 GAP inh inactive.
Screening CC(=O)Nc1nc(C(=O)O)cs1 returned ARFGAP1 inhibitor inactive, FGF22 binding 42.9, Efflux pump inh inactive, ASAP1 GAP inh inactive and Rtt109 HAT inh inactive.
`COc1ccc(S(=O)(=O)Nc2ccc3c(c2)C(=O)N([C@H](C)CO)C[C@@H](C)[C@H](CN(C)C(=O)C2CCCCC2)OCCCC[C@@H](C)O3)cc1` gave FGF22 binding 1.5.
For CCC(CC)=NNc1ccc([N+](=O)[O-])cc1[N+](=O)[O-] the results were ARFGAP1 inhibitor inactive, FGF22 binding 43.2, Efflux pump inh inactive, ASAP1 GAP inh inactive and Rtt109 HAT inh inactive.
Screening COc1cc(OC)cc(C(=O)NCC(=O)OCC(=O)Nc2cc(S(C)(=O)=O)ccc2Cl)c1 returned ARFGAP1 inhibitor inactive, FGF22 binding inactive, Efflux pump inh inactive, ASAP1 GAP inh inactive and Rtt109 HAT inh inactive.
`CC(=O)NC12CC3CC(C1)CC(C(=O)N(C)CC(=O)Nc1cccc(F)c1)(C3)C2` gave ARFGAP1 inhibitor inactive, FGF22 binding inactive, Efflux pump inh inactive, ASAP1 GAP inh inactive and Rtt109 HAT inh inactive.
For CCOC(=O)c1c(NC(=O)Cn2ccsc2=N)sc(C)c1C the results were ARFGAP1 inhibitor inactive, FGF22 binding 43.2, Efflux pump inh inactive, ASAP1 GAP inh inactive and Rtt109 HAT inh inactive.
Screening O=C(OCc1cn([C@@H]2C[C@H](c3ccccc3)N(Cc3cccs3)C[C@H]2O)nn1)c1ccccc1 returned ARFGAP1 inhibitor inactive, FGF22 binding 44 and ASAP1 GAP inh inactive.
Screening Nc1cc(=O)[nH]n1C1CCCCC1 returned ARFGAP1 inhibitor inactive, FGF22 binding 43.0, Efflux pump inh inactive, ASAP1 GAP inh inactive and Rtt109 HAT inh inactive.
`Cc1ccc(CNCC(=O)Nc2ccc(C)cc2Br)cc1` gave ARFGAP1 inhibitor inactive, FGF22 binding 44, Efflux pump inh inactive, ASAP1 GAP inh inactive and Rtt109 HAT inh inactive.
`O=C(COC(=O)c1cccnc1Cl)NCc1cccs1` gave ARFGAP1 inhibitor inactive, FGF22 binding 43, Efflux pump inh inactive, ASAP1 GAP inh inactive and Rtt109 HAT inh inactive.
C=CCC[C@H](Cc1ccc(F)cc1)C(=O)OC[C@@H](NC(=O)[C@@H](CC=C)CC(=O)N[C@@H](CO)Cc1ccccc1)C(C)(C)C was read as ARFGAP1 inhibitor inactive, FGF22 binding 6.2, Efflux pump inh inactive, ASAP1 GAP inh inactive and Rtt109 HAT inh inactive.
For Cn1c(=O)cc(Nc2ccccc2)[nH]c1=O the results were ARFGAP1 inhibitor inactive, FGF22 binding inactive, Efflux pump inh inactive, ASAP1 GAP inh inactive and Rtt109 HAT inh inactive.
`C[C@H](CO)N1C[C@H](C)[C@H](CN(C)Cc2ccc3c(c2)OCO3)OCCCC[C@H](C)Oc2ccc(NC(=O)Nc3ccc4c(c3)OCO4)cc2C1=O` gave FGF22 binding inactive.
`Cc1ccn2cc(CCNS(=O)(=O)c3ccc([N+](=O)[O-])cc3)nc2c1` gave ARFGAP1 inhibitor inactive, FGF22 binding inactive, Efflux pump inh inactive, ASAP1 GAP inh inactive and Rtt109 HAT inh inactive.
Screening Nc1nc(SCc2ccc(Br)cc2)c2ncn(C3OC(CO)C(O)C3O)c2n1 (stereo unspecified) returned ARFGAP1 inhibitor inactive, FGF22 binding 44, ASAP1 GAP inh inactive and Rtt109 HAT inh inactive.
`CCCc1ncc(C(O)c2ccc(OC)cc2)n1C` (stereo unspecified) gave ARFGAP1 inhibitor inactive, Efflux pump inh inactive, ASAP1 GAP inh inactive and Rtt109 HAT inh inactive.
`COc1ccc(C(=O)Nc2cccc3nc(C)ccc23)c(OC)c1` gave ARFGAP1 inhibitor inactive, FGF22 binding inactive, Efflux pump inh inactive, ASAP1 GAP inh inactive and Rtt109 HAT inh inactive.
Fc1ccc(F)c(C2=NNC(=NCC3CCCO3)SC2)c1 (stereo unspecified) was read as ARFGAP1 inhibitor inactive, FGF22 binding 43.1, Efflux pump inh inactive, ASAP1 GAP inh inactive and Rtt109 HAT inh inactive.
Screening CCOC(=O)c1ccc(N2C(=O)CC(SCC(=O)Nc3ccc(S(N)(=O)=O)cc3)C2=O)cc1 (stereo unspecified) returned ARFGAP1 inhibitor inactive, FGF22 binding inactive, Efflux pump inh inactive and ASAP1 GAP inh inactive.
`Cc1ncsc1C(=O)N1N=C2/C(=C/c3ccc(N4CCOCC4)cc3)CCCC2C1c1ccc(N2CCOCC2)cc1` (stereo unspecified) gave Efflux pump inh inactive and Rtt109 HAT inh inactive.
For CCOc1ccc(N2C(=O)CC(Sc3nc(C)cc(C)n3)C2=O)cc1 (stereo unspecified) the results were ARFGAP1 inhibitor inactive, Efflux pump inh inactive, ASAP1 GAP inh inactive and Rtt109 HAT inh inactive.
`CCOC(=O)c1c(CNCCN(CC)CC)n(C)c2cc(Br)c(OC)cc12` gave ARFGAP1 inhibitor inactive, Efflux pump inh inactive, ASAP1 GAP inh inactive and Rtt109 HAT inh 65.4.
O=C(/C=C/c1ccc([N+](=O)[O-])cc1)OCc1cnc(-c2ccccc2)o1 was read as ARFGAP1 inhibitor inactive, FGF22 binding 43.7, Efflux pump inh inactive, ASAP1 GAP inh inactive and Rtt109 HAT inh inactive.
Screening COc1ccc(S(=O)(=O)Nc2ccc3c(c2)C(=O)N([C@H](C)CO)C[C@H](C)[C@H](CN(C)S(=O)(=O)c2ccc(Cl)cc2)OCCCC[C@@H](C)O3)cc1 returned FGF22 binding inactive.
CC1CCN(c2ccccc2NC(=O)c2cc([N+](=O)[O-])ccc2N2CCOCC2)CC1 was read as ARFGAP1 inhibitor inactive, FGF22 binding inactive, Efflux pump inh inactive, ASAP1 GAP inh inactive and Rtt109 HAT inh 53.6.
For Cc1ccc([C@@H]2CC=C(C(=O)O)[C@H](c3ccc(Br)cc3)N2S(=O)(=O)c2ccccc2C)cc1 the results were ARFGAP1 inhibitor inactive, Efflux pump inh inactive, ASAP1 GAP inh inactive and Rtt109 HAT inh inactive.
`N#C/C(=C(/O)COC(=O)c1cccnc1Cl)c1nc2ccccc2[nH]1` gave ARFGAP1 inhibitor inactive, FGF22 binding 43.6, Efflux pump inh inactive, ASAP1 GAP inh inactive and Rtt109 HAT inh inactive.
For O=C(NN=Cc1ccccc1O)C1CC1 the results were ARFGAP1 inhibitor inactive, FGF22 binding 43, ASAP1 GAP inh inactive and Rtt109 HAT inh inactive.
`CCOC(=O)C1(C)NC(c2ccccc2F)C2C(=O)N(c3cccc(C(C)=O)c3)C(=O)C21` (stereo unspecified) gave ARFGAP1 inhibitor inactive, Efflux pump inh inactive, ASAP1 GAP inh inactive and Rtt109 HAT inh inactive.
Screening COC(=O)c1ccc(N2C(=O)CC(SCC(=O)Nc3ccc(OC)cc3)C2=O)cc1 (stereo unspecified) returned ARFGAP1 inhibitor inactive, FGF22 binding inactive, Efflux pump inh inactive, ASAP1 GAP inh inactive and Rtt109 HAT inh 94.3.
